Results taken from ChEMBL document CHEMBL3593168, “Structure-Based Design of Macrocyclic Coagulation Factor VIIa Inhibitors” (J Med Chem, 2015).

What was measured:
Prothrombin = Prothrombin (Homo sapiens, UniProt P00734); assay: Inhibition of human thrombin using S2238 as substrate measured for 30 mins
In short: (§1)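 Ki measured against purified human enzymes (APC, FXa, FIXa, plasma kallikrein, thrombin, trypsin) at room temperature (25 °C) and averaged from two experiments.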

[1] = molecular target: Vitamin K-dependent protein C (Homo sapiens, UniProt P04070); assay: Inhibition of human APC measured for 30 mins; in short: as §1
Kallikrein-1 = Kallikrein-1 (Homo sapiens, UniProt P06870); assay: Inhibition of human tissue kallikrein 1 measured for 30 mins
In short: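 Purified human tissue kallikrein-1 assayed at 37 °C. Ki averaged from two experiments.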

Plasma kallikrein = Plasma kallikrein (Homo sapiens, UniProt P03952); assay: Inhibition of human plasma kallikrein using S2302 as substrate measured for 30 mins; in short: as §1
Coagulation factor X = Coagulation factor X (Homo sapiens, UniProt P00742); assay: Inhibition of human F10a using S2222 as substrate measured for 30 mins; in short: as §1
[2] = molecular target: Coagulation factor VII/tissue factor (Homo sapiens, UniProt P08709); assay: Inhibition of human recombinant TF/F7a complex using S2288 as substrate preincubated for 15 mins followed by protein addition measured for 60 mins; type: protein-complex assay
In short: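 Ki measured against recombinant human TF/FVIIa enzyme at room temperature (25 °C) and averaged from two experiments.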

Coagulation factor IX = Coagulation factor IX (Homo sapiens, UniProt P00740); assay: Inhibition of human F9a measured for 30 mins; in short: as §1
Plasma = assay: Anticoagulant activity in F7-deficient human plasma assessed as concentration required to double prothrombin time; type: functional
Trypsin = Trypsin (Homo sapiens, UniProt P07477+P07478+P35030); assay: Inhibition of human trypsin measured for 30 mins; type: protein assay; in short: as §1

Sequence of Plasma kallikrein (P03952 20-390 limits assumed): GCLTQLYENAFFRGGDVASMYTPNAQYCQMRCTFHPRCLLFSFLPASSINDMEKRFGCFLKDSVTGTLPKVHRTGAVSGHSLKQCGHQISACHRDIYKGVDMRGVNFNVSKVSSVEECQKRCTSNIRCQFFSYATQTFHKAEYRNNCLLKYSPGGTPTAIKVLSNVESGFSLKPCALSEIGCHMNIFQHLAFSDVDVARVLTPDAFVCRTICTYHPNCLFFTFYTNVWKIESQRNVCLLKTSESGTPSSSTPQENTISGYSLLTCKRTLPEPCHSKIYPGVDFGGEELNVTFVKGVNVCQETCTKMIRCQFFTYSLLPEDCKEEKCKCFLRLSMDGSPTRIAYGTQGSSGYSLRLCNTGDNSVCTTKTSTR
Sequence of Plasma kallikrein (P03952 391-638 limits assumed): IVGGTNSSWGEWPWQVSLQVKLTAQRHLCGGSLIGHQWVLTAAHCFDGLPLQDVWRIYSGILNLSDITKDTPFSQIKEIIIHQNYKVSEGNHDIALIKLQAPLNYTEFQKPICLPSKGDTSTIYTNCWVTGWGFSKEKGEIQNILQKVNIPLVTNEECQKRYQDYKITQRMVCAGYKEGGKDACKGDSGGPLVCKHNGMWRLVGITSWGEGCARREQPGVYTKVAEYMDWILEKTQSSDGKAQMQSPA
Sequence of Kallikrein-1 (P06870 whole entry): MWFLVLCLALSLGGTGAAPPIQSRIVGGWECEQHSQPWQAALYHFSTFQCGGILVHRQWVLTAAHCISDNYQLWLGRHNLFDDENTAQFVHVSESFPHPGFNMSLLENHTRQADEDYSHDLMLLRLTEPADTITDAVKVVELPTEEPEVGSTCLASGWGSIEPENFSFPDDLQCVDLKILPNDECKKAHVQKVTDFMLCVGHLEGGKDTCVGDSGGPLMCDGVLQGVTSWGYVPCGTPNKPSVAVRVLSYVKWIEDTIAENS
Sequence of Coagulation factor VII/tissue factor (P08709 61-212 limits assumed): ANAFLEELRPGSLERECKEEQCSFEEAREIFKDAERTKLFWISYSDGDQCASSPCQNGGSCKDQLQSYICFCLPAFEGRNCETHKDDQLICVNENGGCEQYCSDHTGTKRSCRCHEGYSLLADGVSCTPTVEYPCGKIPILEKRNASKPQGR
Sequence of Coagulation factor VII/tissue factor (P08709 213-466 limits assumed): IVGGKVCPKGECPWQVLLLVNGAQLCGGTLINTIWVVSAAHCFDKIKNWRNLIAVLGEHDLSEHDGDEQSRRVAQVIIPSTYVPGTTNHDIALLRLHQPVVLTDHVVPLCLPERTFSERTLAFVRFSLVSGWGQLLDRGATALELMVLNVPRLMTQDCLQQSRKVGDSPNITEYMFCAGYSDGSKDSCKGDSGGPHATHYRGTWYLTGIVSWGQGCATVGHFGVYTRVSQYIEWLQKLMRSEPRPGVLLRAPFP
Sequence of Coagulation factor VII/tissue factor (P13726 33-295 partner limits assumed): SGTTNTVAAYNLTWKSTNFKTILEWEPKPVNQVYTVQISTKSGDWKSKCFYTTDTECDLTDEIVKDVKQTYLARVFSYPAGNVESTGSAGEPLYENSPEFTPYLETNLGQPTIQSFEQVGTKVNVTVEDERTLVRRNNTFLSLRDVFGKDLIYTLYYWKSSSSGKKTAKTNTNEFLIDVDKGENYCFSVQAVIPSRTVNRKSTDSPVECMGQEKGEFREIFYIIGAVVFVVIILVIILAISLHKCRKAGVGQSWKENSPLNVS
Sequence of Coagulation factor X (P00742 41-179 limits assumed): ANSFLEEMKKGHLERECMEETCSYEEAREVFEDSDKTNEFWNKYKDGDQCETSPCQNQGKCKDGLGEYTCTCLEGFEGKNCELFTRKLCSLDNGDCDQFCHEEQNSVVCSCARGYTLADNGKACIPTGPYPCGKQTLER
Sequence of Coagulation factor X (P00742 235-488 limits assumed): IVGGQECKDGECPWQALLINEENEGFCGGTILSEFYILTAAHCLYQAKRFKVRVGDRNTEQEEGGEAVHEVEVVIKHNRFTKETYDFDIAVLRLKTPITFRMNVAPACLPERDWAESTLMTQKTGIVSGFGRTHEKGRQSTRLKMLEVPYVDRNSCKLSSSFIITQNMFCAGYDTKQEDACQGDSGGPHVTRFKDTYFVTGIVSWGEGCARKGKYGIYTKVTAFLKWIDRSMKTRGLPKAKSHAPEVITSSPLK
Sequence of Vitamin K-dependent protein C (P04070 43-197 limits assumed): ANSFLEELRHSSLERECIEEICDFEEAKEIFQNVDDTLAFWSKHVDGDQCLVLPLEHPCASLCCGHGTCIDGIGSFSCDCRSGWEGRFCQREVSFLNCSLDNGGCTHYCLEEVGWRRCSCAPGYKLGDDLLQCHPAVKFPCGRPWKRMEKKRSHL
Sequence of Vitamin K-dependent protein C (P04070 212-461 limits assumed): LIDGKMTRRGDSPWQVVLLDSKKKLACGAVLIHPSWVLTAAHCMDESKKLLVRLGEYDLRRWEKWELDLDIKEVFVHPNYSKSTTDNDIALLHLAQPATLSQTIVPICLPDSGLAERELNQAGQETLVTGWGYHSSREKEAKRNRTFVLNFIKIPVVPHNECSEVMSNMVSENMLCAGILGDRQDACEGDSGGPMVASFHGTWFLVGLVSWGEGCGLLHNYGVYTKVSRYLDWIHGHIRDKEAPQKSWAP
Sequence of Coagulation factor IX (P00740 47-191 limits assumed): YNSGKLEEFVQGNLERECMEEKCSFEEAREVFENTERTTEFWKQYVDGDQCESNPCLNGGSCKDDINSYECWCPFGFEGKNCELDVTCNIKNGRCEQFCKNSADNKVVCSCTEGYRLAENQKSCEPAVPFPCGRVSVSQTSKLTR
Sequence of Coagulation factor IX (P00740 227-461 limits assumed): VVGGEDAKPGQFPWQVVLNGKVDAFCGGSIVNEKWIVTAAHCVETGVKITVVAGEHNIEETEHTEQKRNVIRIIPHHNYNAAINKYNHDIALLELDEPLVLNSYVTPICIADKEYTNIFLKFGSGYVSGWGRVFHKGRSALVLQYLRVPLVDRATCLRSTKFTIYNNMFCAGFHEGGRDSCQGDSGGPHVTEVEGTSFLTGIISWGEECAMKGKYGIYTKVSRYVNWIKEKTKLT

SMILES	Ki (Prothrombin)	Ki [1]	Ki (Kallikrein-1)	Ki (Plasma kallikrein)	Ki (Coagulation factor X)	Ki [2]	Ki (Coagulation factor IX)	Ki (Trypsin)	2PT (Plasma)
CCS(=O)(=O)c1ccc2cc1CNC(=O)[C@H](Nc1ccc3c(N)nccc3c1)c1ccc(cc1)CCCC(=O)N2	5800 nM	1300 nM	100 nM	4600 nM	3200 nM	8 nM	> 35000 nM	3600 nM	1.6 µM
Nc1nccc2cc(NC3C(=O)NCc4cccc(c4)NC(=O)CCCOc4ccc3cc4)ccc12 (stereo not drawn)	–	–	–	–	–	4600 nM	–	–	–
Nc1nccc2cc(NC3C(=O)NCc4cccc(c4)NC(=O)CCCCc4ccc3cc4)ccc12 (stereo not drawn)	–	–	–	–	–	6100 nM	–	–	–
Nc1nccc2cc(NC(C(=O)NCc3ccccc3)c3ccccc3)ccc12 (stereo not drawn)	–	–	–	–	–	54000 nM	–	–	–
CCS(=O)(=O)c1ccc2cc1CNC(=O)[C@H](Nc1ccc(C(=N)N)cc1)c1ccc(cc1)CCCC(=O)N2	180 nM	41 nM	1900 nM	50 nM	5500 nM	0.7 nM	34000 nM	58 nM	0.42 µM
Nc1nccc2cc(N[C@H]3C(=O)NCc4cccc(c4)NC(=O)CCCc4ccc3cc4)ccc12	> 13000 nM	2800 nM	18 nM	> 6000 nM	> 9000 nM	400 nM	> 35000 nM	> 6000 nM	26 µM

Second part, led by results:

Ki (Prothrombin)	Ki [1]	Ki (Kallikrein-1)	Ki (Plasma kallikrein)	Ki (Coagulation factor X)	Ki [2]	Ki (Coagulation factor IX)	Ki (Trypsin)	SMILES	2PT (Plasma)
4000 nM	1800 nM	100 nM	3600 nM	3300 nM	5.2 nM	> 35000 nM	3000 nM	CC(C)S(=O)(=O)c1ccc2cc1CNC(=O)[C@H](Nc1ccc3c(N)nccc3c1)c1ccc(cc1)CCCC(=O)N2	1.4 µM
–	–	–	–	–	> 18000 nM	–	–	Nc1nccc2cc(N[C@@H]3C(=O)NCc4cccc(c4)NC(=O)CCCc4ccc3cc4)ccc12	–
–	–	–	–	–	10000 nM	–	–	CC(=O)Nc1cccc(CNC(=O)C(Nc2ccc3c(N)nccc3c2)c2ccccc2)c1 (stereo not drawn)	–
> 13000 nM	14000 nM	22 nM	> 6000 nM	4800 nM	30 nM	> 35000 nM	> 6000 nM	CC(C)(C)S(=O)(=O)c1ccc2cc1CNC(=O)C(Nc1ccc3c(N)nccc3c1)c1ccc(cc1)CCCC(=O)N2 (racemic)	8.6 µM
6700 nM	830 nM	100 nM	1700 nM	1000 nM	1.6 nM	16000 nM	2700 nM	CCS(=O)(=O)c1ccc2cc1CNC(=O)[C@H](Nc1ccc3c(N)nccc3c1)c1ccc(c(C)c1)CCCC(=O)N2	1.2 µM
–	–	–	–	–	4600 nM	–	–	Nc1nccc2cc(NC3C(=O)NCc4cccc(c4)NC(=O)CCc4ccc3cc4)ccc12 (stereo not drawn)	–
–	–	–	–	–	920 nM	–	–	Nc1nccc2cc(NC3C(=O)NCc4cccc(c4)NC(=O)CCCc4ccc3cc4)ccc12 (stereo not drawn)	–
–	–	–	–	–	8 nM	–	–	CC(=O)Nc1ccc(S(=O)(=O)C(C)C)c([C@H]2CCCN2C(=O)[C@H](Nc2ccc3c(N)nccc3c2)c2ccccc2)c1	12 µM
